As a reminder, the IC50 is the point on the concentration scale where inhibition reaches its midpoint.

The text below walks through data of ChEMBL document CHEMBL4342456, “Preventing Morphine-Seeking Behavior through the Re-Engineering of Vincamine's Biological Activity” (J Med Chem, 2020).

One assay has as its target T1, Neuropeptide S receptor (Homo sapiens, UniProt Q6W5P4).
T1 sequence (Q6W5P4 whole entry): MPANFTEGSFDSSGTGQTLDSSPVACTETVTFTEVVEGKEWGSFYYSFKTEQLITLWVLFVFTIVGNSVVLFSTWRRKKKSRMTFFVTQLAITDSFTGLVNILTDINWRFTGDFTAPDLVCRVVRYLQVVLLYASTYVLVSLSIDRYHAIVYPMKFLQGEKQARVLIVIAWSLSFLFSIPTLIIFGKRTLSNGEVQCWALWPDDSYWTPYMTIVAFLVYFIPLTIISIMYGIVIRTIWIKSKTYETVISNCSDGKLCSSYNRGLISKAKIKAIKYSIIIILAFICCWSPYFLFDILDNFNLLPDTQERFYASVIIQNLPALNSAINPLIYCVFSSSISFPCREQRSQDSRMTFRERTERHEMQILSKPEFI
Briefly: Antagonist activity at human Gq-coupled NPSR1b expressed in human U2OS cells assessed as inhibition in neuropeptide S-induced beta-arrestin 2 recruitment incubated for 30 mins followed by neuropeptide S addition and measured after 90 or 180 mins by pathhunter beta-arrestin assay. The class given is cell-based. Put shortly:
(§1)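 PathHunter beta-arrestin recruitment, antagonist mode, run at DiscoverX. Cells seeded and held at 37 °C, then preincubated with test sample for 30 min at 37 °C or room temperature (1% vehicle). Agonist then added at EC80 for 90 or 180 min. […] IC50 comes from concentration–response runs in the same format.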
In general terms: Activated receptors often draw arrestin, which recruitment assays turn into a signal.

Assay [1] addresses T2, Prolactin-releasing peptide receptor (Homo sapiens, UniProt P49683).
T2 sequence (P49683 whole entry): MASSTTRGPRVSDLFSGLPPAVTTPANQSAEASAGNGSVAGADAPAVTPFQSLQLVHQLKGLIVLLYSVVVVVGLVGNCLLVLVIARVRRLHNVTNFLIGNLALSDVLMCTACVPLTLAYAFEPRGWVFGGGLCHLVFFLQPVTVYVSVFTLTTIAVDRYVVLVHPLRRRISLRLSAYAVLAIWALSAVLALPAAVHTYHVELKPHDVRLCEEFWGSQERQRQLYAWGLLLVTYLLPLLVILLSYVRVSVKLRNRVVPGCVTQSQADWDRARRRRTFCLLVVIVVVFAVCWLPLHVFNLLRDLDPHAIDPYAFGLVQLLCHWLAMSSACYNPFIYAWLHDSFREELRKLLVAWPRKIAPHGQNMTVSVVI
Briefly: Antagonist activity at human Gq-coupled PRLHR expressed in CHOK1 cells assessed as inhibition in prolactin releasing peptide (1 to 31)-induced beta-arrestin 2 recruitment incubated for 30 mins followed by prolactin releasing peptide (1 to 31) addition and measured after 90 or 180 mins by pathhunter beta-arrestin assay. In kind it is cell-based. Put shortly:
as §1

For assay [2], the target named is C-C chemokine receptor type 8 (Homo sapiens, UniProt P51685). Put plainly: Antagonist activity at human CCR8 expressed in CHOK1 cells assessed as reduction in CCL1-induced beta-arrestin 2 recruitment incubated for 30 mins followed by CCL1 addition and measured after 90 or 180 mins by pathhunter beta-arrestin assay. The class given is cell-based. In a few lines:
as §1

The next assay concerns the target Cannabinoid receptor 1 (Homo sapiens, UniProt P21554). Put plainly: Antagonist activity at human Gi/o-coupled CNR1 expressed in CHOK1 cells assessed as inhibition in CP55940-induced beta-arrestin 2 recruitment incubated for 30 mins followed by CP55940 addition and measured after 90 or 180 mins by pathhunter beta-arrestin assay. In kind it is cell-based. Put shortly:
as §1

In another assay the target is Cannabinoid receptor 2 (Homo sapiens, UniProt P34972). Briefly: Antagonist activity at human Gi/o-coupled CNR2 expressed in CHOK1 cells assessed as inhibition in CP55940-induced beta-arrestin 2 recruitment incubated for 30 mins followed by CP55940 addition and measured after 90 or 180 mins by pathhunter beta-arrestin assay. The class given is cell-based. In a few lines: as §1
Chain of Cannabinoid receptor 2 (P34972 whole entry): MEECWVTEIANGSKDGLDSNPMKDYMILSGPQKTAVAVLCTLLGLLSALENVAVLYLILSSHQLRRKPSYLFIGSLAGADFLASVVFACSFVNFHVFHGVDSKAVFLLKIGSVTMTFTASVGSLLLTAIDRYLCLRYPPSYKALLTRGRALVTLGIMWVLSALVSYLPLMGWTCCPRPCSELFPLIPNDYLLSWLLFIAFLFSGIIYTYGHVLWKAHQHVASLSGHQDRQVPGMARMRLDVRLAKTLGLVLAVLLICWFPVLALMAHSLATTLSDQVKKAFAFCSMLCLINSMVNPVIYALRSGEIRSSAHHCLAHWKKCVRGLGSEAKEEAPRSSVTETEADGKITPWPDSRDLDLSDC

Assay [3] addresses T3, Glucose-dependent insulinotropic receptor (Homo sapiens, UniProt Q8TDV5).
T3 sequence (Q8TDV5 whole entry): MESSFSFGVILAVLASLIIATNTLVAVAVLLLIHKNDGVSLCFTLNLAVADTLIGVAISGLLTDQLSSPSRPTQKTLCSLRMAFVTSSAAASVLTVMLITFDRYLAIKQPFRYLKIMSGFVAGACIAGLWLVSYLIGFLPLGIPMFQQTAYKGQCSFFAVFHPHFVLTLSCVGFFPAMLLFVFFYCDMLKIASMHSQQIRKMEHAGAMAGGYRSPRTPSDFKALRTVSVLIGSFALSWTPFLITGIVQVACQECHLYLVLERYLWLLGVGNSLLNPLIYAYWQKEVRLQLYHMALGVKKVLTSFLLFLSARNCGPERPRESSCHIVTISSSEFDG
Put plainly: Antagonist activity at human GPR119 expressed in human HEK293 cells assessed as inhibition in agonist-induced beta-arrestin 2 recruitment incubated for 30 mins followed by agonist addition and measured after 90 or 180 mins by pathhunter beta-arrestin assay. The class given is cell-based. In a few lines:
as §1

Another assay concerns the target Prostacyclin receptor (Homo sapiens, UniProt P43119). Put plainly: Antagonist activity at human Gs-coupled PTGIR assessed as inhibition in beraprost-induced beta-arrestin 2 recruitment incubated for 30 mins followed by beraprost- addition and measured after 90 or 180 mins by pathhunter beta-arrestin assay. In a few lines:
as §1

Chain of Prostacyclin receptor (P43119 whole entry): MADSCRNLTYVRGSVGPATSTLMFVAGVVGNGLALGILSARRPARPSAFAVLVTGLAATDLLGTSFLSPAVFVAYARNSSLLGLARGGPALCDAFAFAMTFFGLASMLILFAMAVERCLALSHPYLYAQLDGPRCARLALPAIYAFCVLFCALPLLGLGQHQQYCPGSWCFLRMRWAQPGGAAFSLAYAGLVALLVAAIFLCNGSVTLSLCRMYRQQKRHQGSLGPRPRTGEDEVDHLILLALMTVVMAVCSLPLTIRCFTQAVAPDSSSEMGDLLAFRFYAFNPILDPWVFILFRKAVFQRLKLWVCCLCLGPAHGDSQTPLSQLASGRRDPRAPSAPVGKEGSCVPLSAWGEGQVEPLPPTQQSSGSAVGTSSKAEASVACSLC
Chain of Cannabinoid receptor 1 (P21554 whole entry): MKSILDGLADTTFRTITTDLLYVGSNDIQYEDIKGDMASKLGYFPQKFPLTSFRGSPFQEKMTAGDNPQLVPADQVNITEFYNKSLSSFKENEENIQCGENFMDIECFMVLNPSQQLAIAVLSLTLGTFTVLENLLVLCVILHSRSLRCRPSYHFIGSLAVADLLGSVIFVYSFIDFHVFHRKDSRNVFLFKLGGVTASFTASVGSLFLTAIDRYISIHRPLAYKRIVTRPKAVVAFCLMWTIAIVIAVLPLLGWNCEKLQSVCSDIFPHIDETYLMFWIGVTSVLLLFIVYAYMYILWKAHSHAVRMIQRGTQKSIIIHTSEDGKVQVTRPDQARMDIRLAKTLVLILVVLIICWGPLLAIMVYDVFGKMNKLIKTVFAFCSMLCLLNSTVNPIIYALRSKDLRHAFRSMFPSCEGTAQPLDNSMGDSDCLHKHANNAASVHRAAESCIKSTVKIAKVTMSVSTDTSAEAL
Chain of C-C chemokine receptor type 8 (P51685 whole entry): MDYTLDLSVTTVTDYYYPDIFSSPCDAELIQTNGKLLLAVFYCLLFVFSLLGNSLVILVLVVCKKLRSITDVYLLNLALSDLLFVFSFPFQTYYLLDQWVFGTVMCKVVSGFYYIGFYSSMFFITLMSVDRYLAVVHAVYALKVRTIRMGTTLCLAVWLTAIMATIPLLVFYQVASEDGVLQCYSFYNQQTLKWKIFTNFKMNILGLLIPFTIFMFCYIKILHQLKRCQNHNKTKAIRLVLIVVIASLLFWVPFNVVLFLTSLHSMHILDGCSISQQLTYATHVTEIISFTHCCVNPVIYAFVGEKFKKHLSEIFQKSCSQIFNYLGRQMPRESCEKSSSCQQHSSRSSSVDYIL

In the case of `CC[C@]12C=C(C(=O)OC)n3c(c(CCNC(=O)c4ccc(Br)cc4)c4ccccc43)[C@H]1N(C#N)CCC2`, the results for the IC50 (at Neuropeptide S receptor; in assay [1]; in assay [2]) were 5.77 µM, 2.43 µM and 5.2 µM, respectively.
Consider `CC[C@]12CCCN(C(=O)c3cccc(Br)c3)CCc3c(n(c4ccccc34)C(=O)C1)[C@@H]2OC`, for which the IC50 on Cannabinoid receptor 1 stood at 4.95 µM; at Cannabinoid receptor 2, 25.7 µM; in assay [3], 4.62 µM; at Neuropeptide S receptor, 3.9 µM; in assay [1] it was 13.8 µM; at Prostacyclin receptor it was 12.5 µM.
